Calls of active or inactive are those of the source. The rule behind the calls is not given here.
Assays:
[1] = system: Human immunodeficiency virus 1; experiment: Antiviral activity against HIV1 NL4.3 infected in human CEM-GFP cells assessed as inhibition p24 antigen production at non cytotoxic concentration after 8 days by ELISA; type: functional
How it was run: (§1)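 CEM-GFP T cells carry a stably integrated LTR-driven GFP gene that is trans-activated by Tat on infection. Cells were infected with HIV-1 NL4.3 at MOI 0.05 and incubated with compound for up to 8 days post infection. Viral p24 was read by ELISA. Line 2 was tested at each compound's non-cytotoxic concentration. IC50 is 50% protection from virus, n = 3.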

[2] = Cytotoxicity against human CEM cells expressing green fluorescent protein assessed as oncytotoxic concentration by MTT assay; type: cell-based, CCRF-CEM; conditions: read-out: Activity
How it was run: (§2)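 MTT cell viability assay in CEM-GFP cells. CC50 is the concentration reducing proliferation by 50%, n = 3. The non-cytotoxic concentration was chosen from these MTT results for the antiviral testing.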

[3] = system: Human immunodeficiency virus 1; experiment: Antiviral activity against HIV1 NL4.3 infected in human CEM-GFP cells assessed as inhibition p24 antigen production after 8 days by ELISA; type: functional, organism-based; conditions: Human immunodeficiency virus 1, NL4.3, CEM-GFP, 192 h; how it was run: as §1
[4] = Therapeutic index, ratio of CC50 for human CEM cells expressing green fluorescent protein to IC50 for HIV1 NL4.3; type: cell-based, CCRF-CEM; conditions: read-out: TI
How it was run: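 Therapeutic index is CC50 (MTT proliferation in CEM-GFP cells, n = 3) divided by IC50 (p24 ELISA protection of HIV-1 NL4.3-infected CEM-GFP cells, n = 3).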

[5] = Cytotoxicity against human CEM cells expressing green fluorescent protein by MTT assay; type: cell-based, CCRF-CEM; how it was run: as §2

SMILES	MNTC [2]	inhibition [1]	other results
CCCCC1(C(=O)OC)Cc2c([nH]c3ccccc23)C(C)=N1 (centres undefined)	8.39 µM		inhibition (INH) [1]: 12.17%
Cc1nc(C(=O)N2CCSCC2)cc2c3ccccc3n(Cc3ccc(F)cc3)c12	23.8 µM	inactive	
CCCn1c2ccccc2c2cc(C(=O)OC)nc(C)c21	3.54 µM	inactive	
CCCCn1c2ccccc2c2cc(C(=O)OC)nc(C)c21	1.69 µM	inactive	
COC(=O)c1cc2c([nH]c3ccccc32)c(C=O)n1	9.83 µM		IC50 [3]: 2900 nM; selectivity ratio [4]: 7; CC50 [5]: 20.3 µM
Cc1nc(C(=O)N2CCOCC2)cc2c1[nH]c1ccccc12	27.1 µM	inactive	
Cc1cn([C@H]2C[C@H](N=[N+]=[N-])[C@@H](CO)O2)c(=O)[nH]c1=O [ZIDOVUDINE]			IC50 [3]: 1040 nM; CC50 [5]: 23 µM
C#CCn1c2ccccc2c2cc(C(=O)N3CCSCC3)nc(C)c21	21.5 µM	inactive	
COC(=O)C1Cc2c([nH]c3ccccc23)C(C)=N1 (centres undefined)	18.6 µM		inhibition (INH) [1]: 17.26%
CC(C)=CCn1c2ccccc2c2cc(C(=O)N3CCSCC3)nc(C)c21	19.8 µM	inactive	
COC(=O)c1cc2c3ccccc3n(Cc3ccccc3)c2c(C)n1	15.1 µM	inactive	
Cc1nc(C(=O)N2CCCCC2)cc2c1[nH]c1ccccc12	1.71 µM	inactive	
Cc1nc(C(=O)N2CCSCC2)cc2c1[nH]c1ccccc12	1.61 µM		inhibition (INH) [1]: 16.9%
CCn1c2ccccc2c2cc(C(=O)OC)nc(C)c21	3.73 µM	inactive	
CCCCn1c2ccccc2c2cc(C(=O)N3CCSCC3)nc(C)c21	1.36 µM	inactive	
Cc1nc(C(=O)N2CCSCC2)cc2c3ccccc3n(Cc3ccccc3)c12	6.22 µM	inactive	
CC1=NC(C(=O)O)Cc2c1[nH]c1ccccc21 (centres undefined)	17.5 µM		inhibition (INH) [1]: 16.48%
CCCCn1c2c(c3ccccc31)CC(CCCC)(C(=O)OC)N=C2C (centres undefined)	14.1 µM	inactive	
COC(=O)c1cc2c([nH]c3ccccc32)c(C)n1	4.17 µM		inhibition (INH) [1]: 21.3%
COC(=O)c1cc2c3ccccc3n(C)c2c(C)n1	19.7 µM	inactive	
COC(=O)c1cc2c3ccccc3n3c(=O)ccc(n1)c23	3.59 µM	inactive	

— ChEMBL document CHEMBL1208742, “Synthesis and evaluation of beta-carboline derivatives as inhibitors of human immunodeficiency virus” (Bioorg Med Chem Lett, 2010)
